In ChEMBL document CHEMBL1139444, “Oxazolidinone: search for highly potent antibacterial” (2004) one finds MIC data, which are given here for 11 compounds.

Holding throughout (type): functional
For test [1], the system named is Bacillus cereus. Kind of test: Minimum inhibitory concentration against Bacillus cereus MTCC 430. In a few lines:
(§1)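 Microbroth dilution MIC determination, with results expressed in μg/mL. Where run in triplicate, the highest MIC of the three replicates is the value reported.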

The subject of test [2] is Enterococcus faecalis. The experiment in a line: Minimum inhibitory concentration against Enterococcus faecalis ATCC 14506. The method, boiled down:
as §1

Test [3] deals with Enterococcus faecalis. Kind of test: Minimum inhibitory concentration against Enterococcus faecalis MTCC 439. In a few lines:
as §1

Test [4] concerns Klebsiella pneumoniae. Kind of test: Minimum inhibitory concentration against Klebsiella pneumoniae ATCC 10031. The method, boiled down:
as §1

Test [5] has as its system Staphylococcus epidermidis. Kind of test: Minimum inhibitory concentration against Staphylococcus epidermidis MTCC 155. The method, boiled down:
as §1

The subject of test [6] is Staphylococcus aureus. Kind of test: Minimum inhibitory concentration against Staphylococcus aureus MTCC 96. The method, boiled down: as §1
Test [7] relates to Staphylococcus aureus. Kind of test: Minimum inhibitory concentration against Staphylococcus aureus ATCC 25923. In a few lines: as §1
For test [8], the system named is Staphylococcus aureus. Kind of test: Minimum inhibitory concentration against Staphylococcus aureus ATCC 29213. The method, boiled down: as §1
Test [9] relates to Bacillus pumilus. Kind of test: Minimum inhibitory concentration against Bacillus pumilus MTCC 1607. The method, boiled down: as §1
Test [10] relates to Staphylococcus aureus. Kind of test: Minimum inhibitory concentration against Staphylococcus aureus ATCC 14154. The method, boiled down: as §1
Test [11] relates to Streptococcus pyogenes. Kind of test: Minimum inhibitory concentration against Streptococcus pyogenes MTCC 442. In a few lines: as §1

Structures are written as SMILES. Converted amounts (≈) assume the structure as drawn.

For `C/C(S)=N/C[C@H]1CN(c2ccc(N3CCN(C(=O)/C=C/c4ccc(O)cc4)CC3)c(F)c2)C(=O)O1`, the MIC in test [1] was 0.25 µg/mL (≈ 0.501 µM); in [2], 0.25 µg/mL (≈ 0.501 µM); in [3], 1 µg/mL (≈ 2.01 µM); in test [4], 4 µg/mL (≈ 8.02 µM); in [5] it was at most 0.12 µg/mL; in [6], 0.25 µg/mL (≈ 0.501 µM). Besides, the MIC is 0.25 µg/mL (≈ 0.501 µM) in test [7]; 0.5 µg/mL (≈ 1 µM) in test [8]; 0.25 µg/mL (≈ 0.501 µM) in [9]; 0.5 µg/mL (≈ 1 µM) in [10]; 0.5 µg/mL (≈ 1 µM) in test [11].
In the case of `CC(=O)NC[C@H]1CN(c2ccc(N3CCN(C(=O)/C=C/c4ccc(F)cc4)CC3)c(F)c2)C(=O)O1`, the minimum inhibitory concentration (MIC) in [1] was determined as 4 µg/mL (≈ 8.26 µM); in test [3] it was 4 µg/mL (≈ 8.26 µM); in test [5], 2 µg/mL (≈ 4.13 µM); in test [6] it was 16 µg/mL (≈ 33 µM); in test [9], 4 µg/mL (≈ 8.26 µM); in [11], 8 µg/mL (≈ 16.5 µM).
Regarding `CC(=O)NC[C@H]1CN(c2ccc(N3CCN(C(=O)/C=C/c4ccc(OC(=O)C(C)(C)C)cc4)CC3)c(F)c2)C(=O)O1`, the minimum inhibitory concentration (MIC) in [1] is 16 µg/mL (≈ 28.2 µM); in test [3], 8 µg/mL (≈ 14.1 µM); in test [5], 4 µg/mL (≈ 7.06 µM); in test [6] it was over 16 µg/mL; in test [9], 8 µg/mL (≈ 14.1 µM); in test [11], over 16 µg/mL.
Regarding `CC(=O)NC[C@H]1CN(c2ccc(N3CCOCC3)c(F)c2)C(=O)O1` [LINEZOLID], the minimal inhibitory concentration (MIC) in [1] was 2 µg/mL (≈ 5.93 µM); in [4], over 16 µg/mL; in [5], 2 µg/mL (≈ 5.93 µM); in [9], 1 µg/mL (≈ 2.96 µM); in test [11], 0.5 µg/mL (≈ 1.48 µM).
Turning to `CC(=O)NC[C@H]1CN(c2ccc(N3CCN(C(=O)/C=C/c4ccc(OS(C)(=O)=O)cc4)CC3)c(F)c2)C(=O)O1`, the minimum inhibitory concentration (MIC) in test [1] was 1 µg/mL (≈ 1.78 µM); in test [3], 4 µg/mL (≈ 7.14 µM); in test [5], 8 µg/mL (≈ 14.3 µM); in test [6], 8 µg/mL (≈ 14.3 µM); in [9] it was 4 µg/mL (≈ 7.14 µM); in test [11], 2 µg/mL (≈ 3.57 µM).
For `COc1ccc(/C=C/C(=O)N2CCN(c3ccc(N4C[C@H](CNC(C)=O)OC4=O)cc3F)CC2)cc1`, the MIC in test [1] came to 2 µg/mL (≈ 4.03 µM); in test [3] it was 4 µg/mL (≈ 8.06 µM); in [5], 1 µg/mL (≈ 2.01 µM); in test [6] it was 4 µg/mL (≈ 8.06 µM); in test [9] it was 2 µg/mL (≈ 4.03 µM); in [11] it was 4 µg/mL (≈ 8.06 µM).
Regarding `CC(=O)NC[C@H]1CN(c2ccc(N3CCN(C(=O)CO)CC3)c(F)c2)C(=O)O1` [EPEREZOLID], the MIC in [1] is 2 µg/mL (≈ 5.07 µM); in test [2], 2 µg/mL (≈ 5.07 µM); in [3], 4 µg/mL (≈ 10.1 µM); in test [4], over 16 µg/mL; in test [5], 1 µg/mL (≈ 2.54 µM); in test [7] it was 4 µg/mL (≈ 10.1 µM). In addition, the MIC in test [8] amounted to 4 µg/mL (≈ 10.1 µM); in [9] it was 2 µg/mL (≈ 5.07 µM); in [10] it was 4 µg/mL (≈ 10.1 µM); in [11] it was 4 µg/mL (≈ 10.1 µM).
Turning to `CC(=O)NC[C@H]1CN(c2ccc(N3CCN(C(=O)/C=C/c4ccc(O)c(O)c4)CC3)c(F)c2)C(=O)O1`, the minimum inhibitory concentration (MIC) came to 16 µg/mL (≈ 32.1 µM) in [1]; 8 µg/mL (≈ 16 µM) in test [3]; 4 µg/mL (≈ 8.02 µM) in [5]; 8 µg/mL (≈ 16 µM) in test [6]; 8 µg/mL (≈ 16 µM) in test [9]; 16 µg/mL (≈ 32.1 µM) in test [11].
With `N=C(S)NC[C@H]1CN(c2ccc(N3CCN(C(=O)/C=C/c4ccc5c(c4)OCO5)CC3)c(F)c2)C(=O)O1`, the MIC in [1] was 1 µg/mL (≈ 1.9 µM); in test [2], 0.5 µg/mL (≈ 0.948 µM); in [3] it was 0.25 µg/mL (≈ 0.474 µM); in test [4], over 16 µg/mL; in [5], 0.25 µg/mL (≈ 0.474 µM); in test [6], 1 µg/mL (≈ 1.9 µM). In addition, the minimal inhibitory concentration (MIC) in [7] is 2 µg/mL (≈ 3.79 µM); in [8], 2 µg/mL (≈ 3.79 µM); in test [9], 1 µg/mL (≈ 1.9 µM); in [10] it was 1 µg/mL (≈ 1.9 µM); in test [11] it was 0.5 µg/mL (≈ 0.948 µM).
On to `CC(=O)NC[C@H]1CN(c2ccc(N3CCN(C(=O)/C=C/c4ccc([N+](=O)[O-])cc4)CC3)c(F)c2)C(=O)O1`, for which the minimum inhibitory concentration (MIC) amounted to 1 µg/mL (≈ 1.95 µM) in [1]; 4 µg/mL (≈ 7.82 µM) in test [3]; 4 µg/mL (≈ 7.82 µM) in test [5]; 4 µg/mL (≈ 7.82 µM) in test [6]; 2 µg/mL (≈ 3.91 µM) in test [9]; 1 µg/mL (≈ 1.95 µM) in test [11].
In the case of `CC(=O)NC[C@H]1CN(c2ccc(N3CCN(C(=O)/C=C/c4ccc(F)c(F)c4)CC3)c(F)c2)C(=O)O1`, the MIC in [1] was 4 µg/mL (≈ 7.96 µM); in test [3] it was over 16 µg/mL; in test [5] it was over 16 µg/mL; in test [6], over 16 µg/mL; in [9], 16 µg/mL (≈ 31.8 µM); in test [11], 4 µg/mL (≈ 7.96 µM).
